The values that follow come from publication PMC9998565 (Clinical Pharmacokinetics, 2023).

For data set [1] the following is noted: cited from earlier work.
Data set [2] deals with healthy white male volunteers. Kind of data set: Safety and tolerability. The class given is in vivo, human. The method, boiled down:
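Safety covered AEs, coded by MedDRA 19.0; an AE counted as treatment-emergent if it began or worsened from first dose to 30 days post-treatment, and investigators judged relatedness. Fasting haematology, chemistry, coagulation and urinalysis were collected at screening, pre-dose days 0 and 12–15, day 16 and follow-up. Vital signs and ECGs were taken after 15 min supine rest, pre-dose and 5.5 h post-dose (day 12 pre-dose only). All dosed subjects were included.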

Data set [3] is described as follows: Vericiguat pharmacokinetics in plasma. The class given is in vivo, human. The method, boiled down:
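Test compound was 10 mg once daily after breakfast. Lithium-heparin plasma was sampled pre-dose and at 0.5–15 h on days 12–15, plus 24 h on day 16. A labelled internal standard was added, then automated acetonitrile/ammonium acetate/formic acid precipitation and validated LC. QC accuracy was 93.88–101.33% and CV 1.24–2.58%; storage was −20 °C, analysis within 36 days. Log AUC(0–24) and Cmax were analysed by ANOVA (administration, subject).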

The test system of data set [4] is patients with HF with reduced ejection fraction. The conditions noted are these: vericiguat 10 mg once daily; cited from earlier work.
In another data set the test system is healthy subjects. The conditions noted are these: cited from earlier work.
In data set [5] the test system is healthy white male volunteers. Kind of data set: Hemodynamic profile. It counts as in vivo, human. The method, boiled down: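 Healthy men took test compound 10 mg or placebo once daily for 16 days, with a second test compound (25, 50, 100 mg) ~2 h later on days 13–15. After 15 min supine, seated then standing (2 min) SBP, DBP and HR were taken from 1.25 to ~5 h post-dose on days 0 and 12–15. Baseline was the mean of four seated pre-co-dose values. ANCOVA was run per dose; standing data were descriptive.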

The test system of data set [6] is patients with pulmonary arterial hypertension. The conditions noted are these: 12 weeks, riociguat 1.0–2.5 mg with sildenafil 20 mg three times daily; cited from earlier work.
Data set [7] is described as follows: Sildenafil pharmacokinetics in plasma. The class given is in vivo, human. The method, boiled down: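 For the co-administered compound, plasma (EDTA K3) was drawn 3, 4, 6, 8, 12 and 24 h after test compound/placebo on days 13–15, with dosing at 2 h. Processing used a deuterated internal standard and methyl tert-butyl ether liquid-liquid extraction, then a validated LC assay. Samples were stored at −20 °C and analysed within 38 days. Log AUC(0–22) and Cmax went through ANOVA per dose; the test/placebo ratio was given with 90% CIs.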

Where [8] appears, read: during treatment with sildenafil, days 13–15.
The mark [9] stands for this setting: whole study, both groups also received sildenafil on days 13–15.
Setting [10] is: ANCOVA, day 14, both groups + sildenafil 50 mg.

A value given as a limit tells only on which side of the number the result lay.

Turning to `COC(=O)Nc1c(N)nc(-c2nn(Cc3ccccc3F)c3ncc(F)cc23)nc1N` [Vericiguat], in data set [1], the Half-life was 20 to 30 h. Besides, in data set [1] (intake with food as recommended), the “Onset (time after intake)” value is reported as ~ 4 h. In addition, in data set [1] (steady state, after intake), the “Time to achieve maximum plasma concentration (Cmax)” value was “approximately 4 h”. Besides, the “TEAEs of mild intensity” value in data set [2] (by treatment group, whole study) was found to be 81.3%. Also, in data set [2] (days 0–12, vericiguat group), the “Subjects with dyspepsia (TEAE)” value turned out to be 25.0% and the “Subjects with gastrointestinal disorders (TEAE)” value is 31.3%. In data set [2] (setting [8]), the “Subjects with head discomfort (TEAE)” value was “up to 13.3%” and the “Subjects with headache (TEAE)” value is given as “up to 21.4%”. The “Effects on ECG parameters, including the QT interval” value in data set [2] (in vivo) was “no relevant effects”. In data set [2] (setting [9]), the “Subjects reporting at least one TEAE” value is given as “All subjects”, the “Subjects with at least one sildenafil-related TEAE” value stood at 87.5% and the “Subjects with at least one vericiguat-related TEAE” value is on record as 62.5%. In addition, the “Effect of co-administration of sildenafil on vericiguat pharmacokinetics” value in data set [3] (sildenafil 25–100 mg) is “did not affect”. For the same compound, in data set [3] (vericiguat 10 mg once daily, days 12–15), the “Time at which vericiguat Cmax values were reached post-administration” value is on record as “about 3 h”. For the same compound, the “Composite endpoint of death from cardiovascular causes or hospitalization for HF, hazard ratio” value in data set [4] is reported as 0.90. Besides, the “Increases in HR” value in the data set on healthy subjects (healthy subjects, vericiguat 5–15 mg over several days) is 4–10 bpm. For the same compound, in data set [5] (ANCOVA, day 13, both groups + sildenafil 25 mg), the “Change in seated HR, LS mean difference ‘vericiguat-placebo’” value came to 0.96 bpm. Also, in data set [5] (setting [10]), the “Change in seated HR, LS mean difference ‘vericiguat-placebo’” value is 0.81 bpm and the “Change in seated SBP, LS mean difference ‘vericiguat-placebo’” value is reported as 1.36 mmHg. Besides, the “Change in seated HR, LS mean difference ‘vericiguat-placebo’” value in data set [5] (ANCOVA, day 15, both groups + sildenafil 100 mg) came to 1.38 bpm. Moreover, in data set [5] (day 0), the “Maximum SBP when seated or standing” value amounted to 143 mmHg, the “Minimum SBP when standing” value is on record as 97 mmHg and the “Standing HR” value is given as 54–108 bpm. Further, in data set [5] (day 12), the “Maximum SBP when seated or standing” value is recorded as 141 mmHg, the “Minimum SBP when standing” value is 93 mmHg and the “Standing HR” value is 53–102 bpm. For the same compound, the “Range of standing HR values” in data set [5] (day 13, with sildenafil 25 mg) is 54–114 bpm. In addition, in data set [5] (day 14, with sildenafil 50 mg), the “Range of standing HR values” is 54–119 bpm. In addition, the “Range of standing HR values” in data set [5] (day 15, with sildenafil 100 mg) is 53–127 bpm. In addition, the “Minimum standing SBP” value in data set [5] (days 13–15, with sildenafil) is listed as 81–91 mmHg.

For the compound `COC(=O)N(C)c1c(N)nc(-c2nn(Cc3ccccc3F)c3ncccc23)nc1N` [riociguat], in data set [1], the “Cmax at (time after intake)” value is 1 to 1.5 h and the Half-life is 7 to 12 h. In addition, in data set [6], the “Standing SBP after dosing lower than with placebo” value is listed as “approximately 10 mmHg”.

As to `CCCc1nn(C)c2c(=O)[nH]c(-c3cc(S(=O)(=O)N4CCN(C)CC4)ccc3OCC)nc12` [Sildenafil], in data set [1], the Terminal half-life entry is listed as “about 4 h” and the “Time to achieve Cmax” value is 1 to 2 h. Besides, in data set [7] (across sildenafil 25–100 mg), the “Increase in sildenafil AUC(0–22), vericiguat group compared with placebo group” value is 13–22% and the “Increase in sildenafil Cmax, vericiguat group compared with placebo group” value is 14–20%. Moreover, in data set [7] (sildenafil 25 mg), the “Increase in sildenafil AUC(0–22) with co-administration of vericiguat” value was found to be 22.4% and the “Increase in sildenafil Cmax with co-administration of vericiguat” value (“Increase in sildenafil Cmax … of vericiguat” for short) is 14.2%. Besides, in data set [7] (sildenafil 50 mg), the “Increase in sildenafil AUC(0–22) with co-administration of vericiguat” value turned out to be 17.1% and the “Increase in sildenafil Cmax … of vericiguat” value was found to be 20.4%. In data set [7] (sildenafil 100 mg), the “Increase in sildenafil AUC(0–22) with co-administration of vericiguat” value was 13.0% and the “Increase in sildenafil Cmax … of vericiguat” value came out at 17.1%. Further, the “Time required to achieve the geometric mean Cmax of sildenafil” value in data set [7] (sildenafil 100 mg, day 15, co-administered with vericiguat) amounted to 2 h. In data set [7] (sildenafil 100 mg, day 15, with placebo), the “Time required to achieve the geometric mean Cmax of sildenafil” value is recorded as 1 h. Besides, the “Increase in sildenafil exposure when co-administered with vericiguat” value in data set [7] (sildenafil 25–100 mg) is at most 22%. In addition, in the data set with healthy subjects (healthy volunteers), the “Mean maximum decrease in DBP” value is on record as 5.3 mmHg and the “Mean maximum decrease in SBP” value is listed as 8.3 mmHg. In data set [5] (25, 50, 100 mg, placebo group), the “Dose dependency of BP-reducing effect” value is given as “no clear dose dependency”. Besides, the “Mean decreases from baseline in BP” value in data set [5] (after single doses of sildenafil on days 13–15, placebo group) is recorded as at most 5.3 mmHg. Further, in data set [5] (days 13–15, placebo group), the “Mean maximum decreases in BP” value is listed as at most 11.0 mmHg.
